Among the data in ChEMBL document CHEMBL1141484, “Radiosyntheses of two positron emission tomography probes: [11C]Oseltamivir and its active metabolite [11C]Ro 64-0802” (Bioorg Med Chem Lett, 2008) are Kp values, retold here.

The nature of this series: Ratio of drug level in brain to blood in iv dosed mouse. Particulars: brain/whole blood, read-out: BBR. Format: ADME, organism-based. The essentials:
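Brain/blood radioactivity ratio was taken from decay-corrected %ID/g tissue in whole brain and blood. Samples came from male Wister mice (30 g, 7 weeks) given the 11C tracer iv by tail vein (average 20 MBq/400 µL). Mice were sacrificed at 1–60 min after injection, three per time point.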

Turning to `CCOC(=O)C1=C[C@@H](OC(CC)CC)[C@H](N[11C](C)=O)[C@@H](N)C1`, the Kp amounted to 0.07. For `CCC(CC)O[C@@H]1C=C(C(=O)O)C[C@H](N)[C@H]1N[11C](C)=O` the value was 0.06.
